MT stabilizer – microtubule stabilizers in HeLa cells, primary screen, imaging, high-content imaging | HeLa tubulin immunostaining HCS, 24 h; share of cells brighter than vehicle mean+2SD | % tubulin-high responders, % at 10 µM | actives 0.83% (n = 200,000);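 active = plate Z-score above 3 for both tubulin-high and condensed-nucleus cell shares, with cell loss under 80%, at 10 µM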;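 note: anti alpha tubulin signal scored within the nucleus-defined area of each cell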
Dynein transport – inhibitors of GR-EGFP nuclear translocation, primary screen, dynein cargo transport inhibitor project, imaging, high-content, 3617.4 mouse cells. actives 0.47% (n = 220,000). z-score, hits read low. test concentration mostly 20 µM; stimulated with dexamethasone, 1 µM; active compounds read low. AID 1381, 2008;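 active = plate z-score of nuclear minus cytoplasmic receptor signal below a set negative limit, without overly bright fluorescence or cell loss, cut at about -3.5 in these data, passing the limit was not always enough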;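 note: z-score of nuclear minus cytoplasmic ring GR-EGFP intensity difference per well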
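medium = tetracycline-free induction medium containing charcoal-stripped FBS | also added = 1.0 µM final dexamethasone stimulus | schedule = 48 h induction, 1 h compound, 30 min dex at 37 °C | technique = fixed, Hoechst-stained cells imaged at 10x for EGFP | measure = GR-EGFP nuclear translocation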
Autophagy HCS – autophagy modulators in MEF cells, primary screen, imaging, high-content, MEF GFP-LC3 | AID 463193, 2010 | actives 0.98% (n = 190,000) | MEF GFP-LC3 puncta imaging; test concentration mostly 10 µM | calls only at 10 µM (by protocol);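 active = percentage of spot-positive cells more than 3 SD above its plate mean, without a fluorescence outlier flag or 80% toxicity; inconclusive = no clear call, values can overlap the other calls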;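 note: spot-positive cell cutoff set from DMSO-treated cells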
CHOP inh – inhibitors of CHOP promoter induction, primary screen, cell-based, unfolded protein response, luciferase reporter; CHO-K1 CHOP-promoter luciferase, tunicamycin-induced, 15-18 h; inhibition, % at 10 µM; actives 3.8% (n = 220,000);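 active = compounds that reduced the stress-induced luciferase reporter signal by more than about 70% of percent inhibition, limit read from the data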;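 note: 0% = tunicamycin plus vehicle and 100% = wells without tunicamycin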
bCat nuc transl – modulators of beta-catenin nuclear translocation, primary screen, imaging, HeLa cells, immunofluorescence, high-content; actives 0.3% (n = 190,000); nuclear translocation activity, % at 5 µM; AID 1665, 2009;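 active = nuclear translocation activity above 50% at 5 µM, with a well cell count of 50 or more; inconclusive = wells under 50 cells across six images, flagged as toxic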;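 note: per-cell ratio of nuclear to cytoplasmic median beta-catenin stain intensity; plate controls were DMSO negative control for no effect and GSK-3 inhibitor IX positive control for full effect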
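Read-out: Nuclear/cytoplasmic beta-catenin signal ratio, % activation | Assay system: Human HeLa cell line | Times: 24 h compound exposure at 37°C, 5% CO2 | Signal: Fluorescence imaging of beta-catenin antibody stain plus DAPI | Dosing: 5 µM primary, 0.02–20 µM confirmation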
Lmaj promast – Leishmania major promastigote growth inhibition, primary screen; Leishmania major promastigotes, resazurin fluorescence viability; inhibition, % at 10 µM; actives 9% (n = 200,000); AID 1063, 2008; in the data active = inhibition above about 50%;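 note: promastigotes grown with compound for 44 hours at 28 °C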
* hit, by the source's call; i = inactive; ? = inconclusive; . = not tested or not shown. An excerpt weighted towards active compounds, which were near 12% of everything screened.

SMILES | MT stabilizer | Dynein transport | Autophagy HCS | CHOP inh | bCat nuc transl | Lmaj promast
CCNc1nc(NC(N)=S)nc(NC(C)(C)C)n1 | 3.2 | -0.28 | i | 13.3 | -0.6 | -0.9
N=c1sccn1CC(=O)Nc1cc(Cl)ccc1Oc1ccccc1 | 1.5 | 0.647 | i | 26.5 | -0.6 | 100.4*
CN(C(=S)NCCN1CCOCC1)C(c1ccccc1)c1ccccc1 | 6.6 | -1.2 | i | 47.2 | 3.9 | 8.9
O=C1NC(=O)C2(COC3(CCCC3)OC2)S1 | 6.5 | -0.204 | i | 33.0 | -2.1 | -0.8
O=C1/C(=C/c2ccc([N+](=O)[O-])cc2)C=C(c2ccccc2)N1c1ccc(O)cc1 | 2.5 | -1.12 | i | 81.0* | 4.4 | 99.9*
Cc1ccc(S(=O)(=O)N2CCOCC2)cc1C(=O)N1c2ccccc2Sc2ccccc21 | 1.1 | -0.459 | i | 16.6 | 1.8 | 99.0*
Cc1ccc(NC(=O)COC(=O)c2cccc(N3C(=O)c4ccccc4C3=O)c2)cc1 | . | 0.196 | . | 42.9 | -0.3 | .
O=C(CSc1nnc(CNC(=O)c2ccccc2F)o1)NCCc1ccccc1 | 2.4 | 2.16 | i | 22.6 | -0.2 | -3.0
Cc1cc(-n2c(C)cc(C(=O)CN3C(=O)NC4(CCCCCC4)C3=O)c2C)no1 | 2.6 | 2.51 | i | 35.6 | 0.5 | 99.6*
Fc1ccc(COc2ccc(Br)cc2CNCc2ccncc2)cc1 | 2.8 | -0.243 | i | 29.1 | 4.2 | 97.4*
Cc1cc2cc(CCNC(=O)C3c4ccccc4Oc4ccccc43)c(=O)[nH]c2cc1C | 4.8 | -0.778 | i | 67.4 | 0.3 | -7.8
CCn1c(C)nc2cc(C(=O)N=Nc3c(O)[nH]c4c(C)cc(C)cc34)ccc21 | 2.8 | 0.0735 | i | 41.4 | 1.0 | -2.0
CCc1ccccc1NC(=S)N(CCCN1CCOCC1)Cc1ccccn1 | 4.2 | 0.358 | i | 6.8 | -0.2 | -1.6
C=C(C)Cn1c(C)cc(C)c(S(=O)(=O)c2ccc(C)cc2)c1=O | 2.8 | 0.261 | i | 55.5 | -0.1 | 67.7*
CCCSc1nc(N2CCOCC2)c2c(c1C#N)CC(C)(C)SC2 | 1.4 | 0.361 | i | 78.4* | -8.2 | -3.3
Cn1cc(/C=C/C(=O)c2ccccc2)c2ccccc21 | . | -0.371 | . | 30.2 | 0.0 | .
CCOC(=O)c1ccccc1NC(=O)c1n[nH]c(=O)c2ccccc12 | 3.1 | 0.0685 | i | 93.2* | -0.5 | -6.2
Cc1ccc(C)c2c1sc(=NC(=O)CN1C(=O)CCC1=O)n2C | 3.8 | -0.31 | i | -13.8 | . | 90.5*
CC(C)(C)n1nnnc1C(c1cccnc1)N1CCN(C(=O)c2ccco2)CC1 (centres undefined) | 3.7 | -0.853 | i | 5.5 | -0.2 | 67.7*
CCOc1ccc(C2Nc3ccc4ccccc4c3-c3c2c(=O)oc2ccccc32)cc1 (centres undefined) | 1.1 | 0.11 | i | 81.0* | -2.8 | 55.5*
Cc1ccc(C(c2nnnn2C2CCCCC2)N2CCc3ccccc32)cc1 (centres undefined) | 2.9 | 0.527 | i | 3.6 | 2.9 | 53.3*
CN1CCN(c2nc(-c3cc4ccccc4o3)cs2)CC1 | 6.3 | -0.401 | i | 12.3 | . | 68.5*
COc1ccc(N(C)S(=O)(=O)c2cccc3cccnc23)c(OC)c1 | 54.8* | -0.745 | i | -4.5 | 56.4* | -2.0
COc1cc(NC(=O)CSc2nc3ccccc3n2-c2ccccc2)c(C)cc1[N+](=O)[O-] | 2.6 | -0.687 | i | 17.1 | . | 54.8*
CC(C)c1ccc2[nH]c(O)c(N=NC(=O)c3cccc(S(=O)(=O)N4CCCCC4)c3)c2c1 | 3.0 | -0.835 | i | 66.4 | 0.4 | 98.8*
SMILES | MT stabilizer | Dynein transport | Autophagy HCS | CHOP inh | bCat nuc transl | Lmaj promast
CCOC(=O)c1c(C)nc2c(c1-c1cc(OC)ccc1OC)C(=O)CC(C)(C)C2 | . | -1.06 | . | -0.3 | 0.0 | .
CCOC(=O)Cn1c(C)[n+](CC(=O)c2ccccc2)c2ccccc21 | . | -0.252 | . | -3.0 | -3.9 | .
C/C(O)=C\c1nc2ccccc2oc1=O | 1.5 | 1.18 | i | 30.4 | . | 65.2*
O=C(C1=C[C@H](c2ccccc2)C[C@H](OCc2ccc(CO)cc2)O1)N1CCOCC1 | 1.8 | -1.06 | i | -5.8 | 0.3 | -9.6
O=C(CCc1nnc(Cc2cccc(C(F)(F)F)c2)o1)NC1CC1 | 2.0 | -1.1 | i | 78.0* | -1.5 | -3.9
C=CCSc1nnc(NC(=O)CSc2nc(CCC)cc(=O)[nH]2)s1 | 2.9 | -0.858 | i | 3.3 | -0.1 | -13.8
CSc1nnc(C(C)(C)C)c(=O)n1/N=C/c1ccc(Cl)cc1 | . | 0.882 | . | 21.8 | -0.9 | .

Screens: PubChem, several laboratories
